Source: ChEMBL document CHEMBL1140298, “Identification of borinic esters as inhibitors of bacterial cell growth and bacterial methyltransferases, CcrM and MenH” (2005)
Converted amounts (≈) assume the structure as drawn. The source made the active and inactive calls. No cut-off for these calls is given here.

Experiments:
Enterococcus faecalis = test: Antibacterial activity against Enterococcus faecalis ATCC 29212; assay type: functional
Procedure, shortened: (§1)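 MIC determined following NCCLS guidelines.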

[1] = tested on: Mycobacterium tuberculosis; test: Antibacterial activity against Mycobacterium tuberculosis H37Rv; assay type: functional
Procedure, shortened: (§2)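 MIC read-out, determined according to NCCLS guidelines.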

Moraxella catarrhalis = test: Antibacterial activity against Moraxella catarrhalis; assay type: functional; procedure, shortened: as §1
Bacillus subtilis = test: Antibacterial activity against Bacillus subtilis ATCC 23857; assay type: functional; procedure, shortened: as §1
Staphylococcus aureus = test: Antibacterial activity against Staphylococcus aureus ATCC 29213; assay type: functional; procedure, shortened: as §1
[2] = tested on: Yersinia pseudotuberculosis; test: Antibacterial activity against Yersinia pseudotuberculosis ATCC 29833; assay type: functional; procedure, shortened: as §2
Enterococcus faecium = test: Antibacterial activity against Enterococcus faecium CT26; assay type: functional; procedure, shortened: as §1
[3] = tested on: Staphylococcus epidermidis; test: Antibacterial activity against Staphylococcus epidermidis ATCC 12228; assay type: functional; procedure, shortened: as §1
Haemophilus influenzae = test: Antibacterial activity against Haemophilus influenzae ATCC 4976; assay type: functional; procedure, shortened: as §1
Caulobacter vibrioides [4] = test: Antibacterial activity against Caulobacter crescentus after 18 hrs; assay type: functional
Francisella tularensis = test: Antibacterial activity against Francisella tularensis; assay type: functional; procedure, shortened: as §2
Caulobacter vibrioides [5] = test: Inhibition of Caulobacter crescentus DNA methyltransferase CcrM assessed as transfer of [3H-Me] to DNA at 100 uM relative to control
Procedure, shortened: (§3)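 Inhibitor at 100 uM; methyl transfer from [3H-Me]-AdoMet to DNA substrate measured, expressed as percent of activity without inhibitor.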

Bacillus anthracis = test: Antibacterial activity against Bacillus anthracis; assay type: functional; procedure, shortened: as §2
[6] = target: T1, Demethylmenaquinone methyltransferase (Bacillus subtilis (strain 168)) (UniProt P31113); test: Inhibition of Bacillus subtilis MenH methyltransferase assessed as {3H-Me] to DNA at 100 uM relative control
T1 sequence (whole entry): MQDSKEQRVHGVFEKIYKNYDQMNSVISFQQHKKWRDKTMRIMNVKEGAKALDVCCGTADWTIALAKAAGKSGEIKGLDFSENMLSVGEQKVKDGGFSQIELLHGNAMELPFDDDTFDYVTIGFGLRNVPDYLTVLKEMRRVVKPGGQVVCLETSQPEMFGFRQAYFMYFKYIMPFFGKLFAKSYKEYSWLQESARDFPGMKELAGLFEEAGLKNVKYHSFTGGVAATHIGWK
Procedure, shortened: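 Lysate of E. coli JM109 overexpressing B. subtilis MenH (IPTG 1 mM induction, sonicated) in 0.1 M Tris-HCl pH 8.0, 10 mM MgCl2, 10 mM DTT, 1 uM FPP, 1 uM 1,4-dihydroxy-2-naphthoic acid, 1 uM IPP, 20 uM AdoMet plus [3H]-AdoMet; inhibitor 100 uM final; 37 °C 1 h; acid-methanol quench, hexane/2-propanol extraction, scintillation counting; triplicate; % of no-inhibitor activity.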

Escherichia coli = test: Inhibition of Escherichia coli DNA methyltransferase Dam assessed as transfer of [3H-Me] to DNA at 100 uM relative to control; procedure, shortened: as §3

Structure (SMILES) | MIC (Enterococcus faecalis) | MIC [1] | MIC (Moraxella catarrhalis) | MIC (Bacillus subtilis) | MIC (Staphylococcus aureus) | MIC [2] | MIC (Enterococcus faecium) | MIC [3] | MIC (Haemophilus influenzae) | MIC (Caulobacter vibrioides [4]) | MIC (Francisella tularensis) | Activity (Caulobacter vibrioides [5]) | MIC (Bacillus anthracis) | inhibition [6] | Activity (Escherichia coli)
C=CB(Oc1cccc2cccnc12)c1ccc(F)c(Cl)c1 | 32 µg/mL (≈ 103 µM) | 0.62 µg/mL (≈ 1.99 µM) | 2 µg/mL (≈ 6.42 µM) | 4 µg/mL (≈ 12.8 µM) | 2 µg/mL (≈ 6.42 µM) | 32 µg/mL (≈ 103 µM) | 2 µg/mL (≈ 6.42 µM) | 1 µg/mL (≈ 3.21 µM) | 4 µg/mL (≈ 12.8 µM) |  |  |  |  |  | 
Fc1ccc(B(Oc2cccc3cccnc23)c2ccc(F)cc2)cc1 | 32 µg/mL (≈ 92.7 µM) | 0.62 µg/mL (≈ 1.8 µM) | 2 µg/mL (≈ 5.79 µM) |  | 4 µg/mL (≈ 11.6 µM) |  | 32 µg/mL (≈ 92.7 µM) | 2 µg/mL (≈ 5.79 µM) | 4 µg/mL (≈ 11.6 µM) | 12.5 µg/mL (≈ 36.2 µM) |  |  |  |  | 
Clc1ccc(B(Oc2cccc3cccnc23)c2ccc(Cl)cc2)cc1 | 4 µg/mL (≈ 10.6 µM) | 0.31 µg/mL (≈ 0.82 µM) | 2 µg/mL (≈ 5.29 µM) | 2 µg/mL (≈ 5.29 µM) | 2 µg/mL (≈ 5.29 µM) | 64 µg/mL (≈ 169 µM) | 4 µg/mL (≈ 10.6 µM) | 2 µg/mL (≈ 5.29 µM) | 8 µg/mL (≈ 21.2 µM) | 4 µg/mL (≈ 10.6 µM) | 0.03 µg/mL (≈ 0.0794 µM) | Active | 6.25 µg/mL (≈ 16.5 µM) |  | 
C=CB(Oc1cccc2cccnc12)c1cccc(F)c1 | > 64 µg/mL | 0.31 µg/mL (≈ 1.12 µM) | 1 µg/mL (≈ 3.61 µM) | 2 µg/mL (≈ 7.22 µM) | 2 µg/mL (≈ 7.22 µM) | 32 µg/mL (≈ 115 µM) | 2 µg/mL (≈ 7.22 µM) | 1 µg/mL (≈ 3.61 µM) | 2 µg/mL (≈ 7.22 µM) |  | 16 µg/mL (≈ 57.7 µM) |  | 8 µg/mL (≈ 28.9 µM) |  | 
Clc1cccc(B(Oc2cccc3cccnc23)c2cccc(Cl)c2)c1 | 32 µg/mL (≈ 84.6 µM) | 0.62 µg/mL (≈ 1.64 µM) | 2 µg/mL (≈ 5.29 µM) | 2 µg/mL (≈ 5.29 µM) | 1 µg/mL (≈ 2.65 µM) | 32 µg/mL (≈ 84.6 µM) | 4 µg/mL (≈ 10.6 µM) | 2 µg/mL (≈ 5.29 µM) | 8 µg/mL (≈ 21.2 µM) |  | 0.01 µg/mL (≈ 0.0265 µM) | Active | 6.25 µg/mL (≈ 16.5 µM) |  | 
C=CB(Oc1cccc2cccnc12)c1cccc(Cl)c1 | 64 µg/mL (≈ 218 µM) | 0.62 µg/mL (≈ 2.11 µM) | 4 µg/mL (≈ 13.6 µM) | 4 µg/mL (≈ 13.6 µM) | 2 µg/mL (≈ 6.81 µM) | 16 µg/mL (≈ 54.5 µM) | 4 µg/mL (≈ 13.6 µM) | 1 µg/mL (≈ 3.41 µM) | 4 µg/mL (≈ 13.6 µM) |  |  |  | 8 µg/mL (≈ 27.3 µM) | 50% | 
Clc1ccc(B(Oc2ccc(Cl)c3cccnc23)c2ccc(Cl)cc2)cc1 | 32 µg/mL (≈ 77.6 µM) | 0.62 µg/mL (≈ 1.5 µM) | ≤ 0.125 µg/mL | 32 µg/mL (≈ 77.6 µM) | 0.5 µg/mL (≈ 1.21 µM) | 8 µg/mL (≈ 19.4 µM) | 2 µg/mL (≈ 4.85 µM) | 0.25 µg/mL (≈ 0.606 µM) | 0.25 µg/mL (≈ 0.606 µM) | 2.6 µg/mL (≈ 6.3 µM) | 0.01 µg/mL (≈ 0.0242 µM) | Active | 5.3 µg/mL (≈ 12.8 µM) |  | 
C=CB(Oc1cccc2cccnc12)c1ccccc1 | > 64 µg/mL |  | 2 µg/mL (≈ 7.72 µM) |  | 2 µg/mL (≈ 7.72 µM) | 32 µg/mL (≈ 123 µM) | 4 µg/mL (≈ 15.4 µM) | 1 µg/mL (≈ 3.86 µM) | 16 µg/mL (≈ 61.7 µM) |  |  |  |  |  | 
Clc1ccc(C(Oc2cccc3cccnc23)c2ccc(Cl)cc2)cc1 | > 64 µg/mL | > 5 µg/mL |  | > 64 µg/mL | > 64 µg/mL | > 64 µg/mL | > 64 µg/mL | > 64 µg/mL | > 64 µg/mL |  |  | inactive |  |  | inactive
C=CB(Oc1cccc2cccnc12)c1cccc(C#N)c1 | 8 µg/mL (≈ 28.2 µM) | 0.62 µg/mL (≈ 2.18 µM) | 2 µg/mL (≈ 7.04 µM) | 4 µg/mL (≈ 14.1 µM) | 1 µg/mL (≈ 3.52 µM) | 32 µg/mL (≈ 113 µM) | 2 µg/mL (≈ 7.04 µM) | 1 µg/mL (≈ 3.52 µM) | 2 µg/mL (≈ 7.04 µM) |  | 8 µg/mL (≈ 28.2 µM) |  | 8 µg/mL (≈ 28.2 µM) |  | 
Cc1ccc2cccc(OB(c3ccc(Cl)cc3)c3ccc(Cl)cc3)c2n1 | 32 µg/mL (≈ 81.6 µM) |  |  |  | 16 µg/mL (≈ 40.8 µM) |  | 16 µg/mL (≈ 40.8 µM) | 8 µg/mL (≈ 20.4 µM) |  | 2 µg/mL (≈ 5.1 µM) | 6 µg/mL (≈ 15.3 µM) | Active |  |  | 
C=CB(Oc1cccc2cccnc12)c1ccc(Cl)cc1 | > 64 µg/mL | 0.62 µg/mL (≈ 2.11 µM) | 1 µg/mL (≈ 3.41 µM) | 4 µg/mL (≈ 13.6 µM) | 2 µg/mL (≈ 6.81 µM) | 32 µg/mL (≈ 109 µM) | 4 µg/mL (≈ 13.6 µM) | 1 µg/mL (≈ 3.41 µM) | 2 µg/mL (≈ 6.81 µM) |  |  |  |  |  | 
C=CB(Oc1cccc2cccnc12)c1ccccc1Cl | 64 µg/mL (≈ 218 µM) | 0.31 µg/mL (≈ 1.06 µM) | 1 µg/mL (≈ 3.41 µM) | 4 µg/mL (≈ 13.6 µM) | 2 µg/mL (≈ 6.81 µM) | 32 µg/mL (≈ 109 µM) | 2 µg/mL (≈ 6.81 µM) | 1 µg/mL (≈ 3.41 µM) | 2 µg/mL (≈ 6.81 µM) |  | 16 µg/mL (≈ 54.5 µM) |  |  |  | 
